# Compound activity (PubChem)
# ROMK mod – human ROMK K+ channel modulation, primary screen; P48048; Tet-inducible ROMK, thallium flux fluorescence; actives lie on both sides; B-score at 10 µM; 2% of 130,000 active; AID 1918;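 active = signal ratio slope over the read window, or its plate-corrected B-score, at least 3 SD from the plate mean, either direction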;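 note: B-score of the F/F0 ratio slope over 7 to 12 s after thallium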
# Target sequence (P48048 whole entry, looked up): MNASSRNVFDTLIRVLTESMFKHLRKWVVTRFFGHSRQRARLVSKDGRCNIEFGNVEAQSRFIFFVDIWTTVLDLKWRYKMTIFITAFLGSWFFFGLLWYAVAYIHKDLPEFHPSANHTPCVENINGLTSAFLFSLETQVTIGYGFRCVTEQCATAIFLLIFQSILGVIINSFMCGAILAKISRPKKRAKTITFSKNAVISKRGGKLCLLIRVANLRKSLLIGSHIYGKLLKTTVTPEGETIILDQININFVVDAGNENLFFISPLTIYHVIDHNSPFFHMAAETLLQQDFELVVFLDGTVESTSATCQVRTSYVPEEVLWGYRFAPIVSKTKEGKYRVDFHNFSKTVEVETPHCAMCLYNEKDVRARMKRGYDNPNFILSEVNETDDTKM
# L major viab – reduces viability of Leishmania major promastigotes; resazurin fluorescence viability; inhibition, % at 10 µM; 9% of 200,000 active; AID 1063; in the data active = inhibition above about 50%;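 note: promastigotes grown with compound for 44 hours at 28 °C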
# Diaph inh CS – inhibits diaphorase or chemically oxidizes, flagging diaphorase assay artifacts; diaphorase resazurin-to-resorufin fluorescence, NADH, 16 min; bacterial (C. kluyveri) enzyme, not human; inhibition, % at 20 µM; 0.69% of 190,000 active;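 active = primary screen inhibition at 20 µM above a set limit, cut at about 50% in these data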;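 note: plate controls were DMSO with full reaction for no effect and wells lacking NADH for full effect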
#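 Test system: Clostridium kluyveri diaphorase enzyme / Quantity: diaphorase at 0.14 U/mL in enzyme working solution / Incubation: 16-min room-temperature incubation before reading / Benchmarks: NADH-free wells as positive control, DMSO-only neutral wells / Signal: resorufin fluorescence 544/590 nm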
# WT yeast gro inh – growth inhibition of WT yeast, mitochondrial fusion screen. mitochondrial fusion phenotypic screen, WT strain. inhibition, % at 10 µM. 2.1% of 190,000 active. AID 1362; in the data active = inhibition above about 58%; tested in S. cerevisiae
# KCC2 mod – modulators of human KCC2 chloride dependent transport | B-score of Tl+ flux slope (higher = more flux/activation; lower = inhibition) at 10 µM | Q9H2X9 | AID 1456 | KCC2 cells, thallium flux FluoZin-2 fluorescence | 2.2% of 190,000 active;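 active = thallium flux slope and its plate-corrected score both differing from the plate sample mean at a set confidence after two filtering rounds, in either direction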;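 note: slope of fluorescence scaled to starting intensity during 10 to 20 s after thallium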
# Diaph act CS – counter-screen for diaphorase-based assays: diaphorase activators and chemical reducers | Diaphorase/resazurin coupled assay, resorufin fluorescence, 16 min; stronger effect = higher value; 1 = vehicle wells, 0 = NADH-free wells | activation factor at 20 µM | 0.005% of 190,000 active;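 active = diaphorase activity raised at least twofold by the compound at 20 µM; inactive = activation factor below 2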
#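 Test system: Clostridium kluyveri diaphorase, purified enzyme. Buffer or medium: 50 mM HEPES pH 7.4 buffer plus MgCl2 and Tween 20. Also added: 0.114 mM NADH and 0.1 mM resazurin, final amounts. Dosing: compound 20 µM once, DMSO 1%. Schedule: 16 min enzyme reaction, ambient temperature. Detection: fluorescence of resorufin, 544 nm excitation, 590 nm emission.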
# * = called active by the depositor; · = not tested or not shown. The list is not random: actives were taken first. Their share in the collection is about 12%.
SMILES,ROMK mod,L major viab,Diaph inh CS,WT yeast gro inh,KCC2 mod,Diaph act CS
COc1ccc(NC(=O)c2cc3c(Cl)nc4ccccc4c3s2)cc1OC,0.5,-4,8,2,-0.72,0.9
Cc1cc(C)c(C(=O)Nc2ccccc2)c(CC(C)(C)C(=O)O)c1,·,·,·,·,0.028,·
CCOc1cc(Cl)c(S(=O)(=O)NCc2ccccn2)cc1Cl,0.99,99*,16,-7,·,0.8
CCCc1ccc(C(=O)Cn2nc(C(=O)O)c3ccccc3c2=O)cc1,0.62,-7,-2,4,0.11,1
CC(C)OCC(O)CN1CCN(CC(O)COc2ccc3c(c2)OCO3)CC1 (stereo not drawn),-0.013,-5,13,2,0.69,0.9
CSc1cccc(NC(N)=S)c1,-0.76,·,·,·,-0.3,·
Clc1ccc(Nc2nc(NCCN3CCOCC3)nc(N3CCOCC3)n2)cc1,·,25,-2,3,1.2,1
CN(Cc1ccccc1)S(=O)(=O)c1ccc2[nH]cc(C(=O)NCC3CCCO3)c(=O)c2c1 (stereo not drawn),·,99*,-4,-13,-0.28,1
COc1cc2c(cc1Cl)/C(=C\CCN(C)C)c1ccccc1S2,·,100*,6,53,2,0.9
CCOc1cc(/C=C/c2nc3cc(C)c(C)cc3s2)ccc1OCC(=O)N1CCOCC1,·,86*,17,-1,-0.12,0.8
CCOC(=O)c1cnc(-n2nc(C)cc2C)nc1NC(C)c1ccccc1 (stereo not drawn),0.012,96*,-3,27,-1.5,1
O=C(c1ccc([N+](=O)[O-])s1)N1CCN(c2cccc(Cl)c2)CC1,·,49,18,45,-0.19,0.8
CCOc1ccc2c(c1)C(C)=CC(C)(C)N2C(=O)Nc1ccccc1F,0.37,68*,42,-20,0.45,0.6
CCOC(=O)CCC(=O)Nc1cccc([N+](=O)[O-])c1,1.2,-3,5,22,0.68,1
CC(C)(C)[C@H]1C=C(C(=O)NC2CC2)O[C@@H](OCCCCO)C1,·,-5,20,-2,-0.072,0.8
O=C(CSC(=S)N1CCCC1)c1cc(Br)cc(Br)c1O,-0.02,95*,35,11,1.1,0.6
O=C(COc1ccc(Br)cc1)N1CCOCC1,-0.52,-5,2,-10,0.022,1
Nc1ncc(Br)cc1S(=O)(=O)NCCC(=O)Nc1cccc(Cl)c1,·,64*,8,57,-0.085,0.9
COc1ccc(/C=C/C(=O)c2ccc3c(c2)OCCO3)cc1[N+](=O)[O-],-0.3,44,16,2,-0.34,0.8
CC(=O)N1CCc2c(sc(NC(=O)c3ccc4c(c3)OCCO4)c2C#N)C1,·,54*,14,14,1.2,0.9
CC(=O)N1CCc2cc(S(=O)(=O)NCCN3CCC(C)CC3)ccc21,-0.09,58*,8,-13,·,0.9
CCOC(=O)Cn1c(=O)oc2cc(S(=O)(=O)Nc3cc(OCC)ccc3OCC)ccc21,·,71*,17,·,-2.3,0.8
Cc1ccc2nc(Cl)c3cc(C(=O)N(CCN(C)C)Cc4ccco4)sc3c2c1,-0.14,65*,-8,35,1,1.1
COc1ccc(OC)c(NC(=O)c2cc3c(Cl)nc4ccccc4c3s2)c1,0.75,72*,0,-36,-0.16,1
CCNCc1cc(Cl)c(OCc2ccccc2)c(OCC)c1,·,100*,-29,12,0.42,1.3
CCC1=NN(C(=O)c2cccnc2)C(O)(C(F)(F)F)C1 (stereo not drawn),-0.32,25,-1,3,-0.017,1
CCOC(=O)C1(Cc2cccc(OC)c2)CCN(Cc2cccc3c2OCO3)CC1,-0.55,54*,15,16,0.14,0.9
CC(C)(C)NC(=O)C1CCN(S(=O)(=O)c2cccc(C(F)(F)F)c2)CC1,0.041,2,7,10,0.032,0.9
CC(C)c1ccc(N=C2N=C(N)c3ccccc32)cc1,·,·,·,·,-1.8,·
